Data set [1] can be described thus: melting temperature; fluorescence melt of hairpins on a sequencing array, two-state fit, raised by 9.35 °C to match UV melts. Particulars: sodium 0.088 M. In short, it runs like this:
(§1)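 Folding enthalpy and melting temperature come from bootstrapped two-state fits to Cy3 fluorescence of library hairpins carrying annealed Cy3 and quencher oligos on a sequenced MiSeq flow cell. Imaging was done in 50 mM Na-HEPES pH 8.0, 25 mM NaCl, stepping by 2.5 °C up to 60 °C, and signals were normalised to pre-quench Cy3 and to control constructs. Results of four replicates were combined by inverse variance, and fitted temperatures were raised by 9.35 °C to match UV melts.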

A short description of data set [2]: folding enthalpy; higher = less favourable; fluorescence melt of hairpins on a sequencing array, two-state fit. The settings on record: sodium 0.088 M. In short, it runs like this: as §1

Regarding GATCCAACCTGGATC ((((((...)))))), in data set [1], the Tm came out at 50.4 °C. Moreover, the folding enthalpy in data set [2] was -31 kcal/mol.
The matching figures for GACTGCGAAAGCACCGTC ((((((....)))..))): 37.6 °C and -10.7 kcal/mol.
Taken in the same sequence, the figures for GCCCCGCGAAAGCCGTGC ((.(.((....)).).)) were 27.7 °C and -15.5 kcal/mol.
With GAATGCGAAAGCATTC ((((((....)))))), the Tm in data set [1] came to 68.4 °C. The folding enthalpy in data set [2] was -27.6 kcal/mol.
The matching figures for GCAGACGAAAGTCTATGC ((((((....)))..))): 45.8 °C and -14.9 kcal/mol.
Regarding GCTTCTCGAAAGAGCAGC (((.(((....))).))), the Tm in data set [1] was determined as 46.8 °C. Moreover, in data set [2], the folding enthalpy is -24 kcal/mol.
Taken in the same sequence, the figures for GTGCAACGAAAGTTTCAC (((.(((....))).))) were 41 °C and -21.4 kcal/mol.
The matching figures for GTCTCTGCGAAAGCAGAC (((..(((....)))))): 34.3 °C and -8.28 kcal/mol.
Consider GCCTTCGAAAGAAGGGGC ((((((....)))..))), for which the Tm in data set [1] amounted to 53.8 °C. For the same sequence, the folding enthalpy in data set [2] was -17.8 kcal/mol.
In the case of GTTGTCGAAAGACGAAAC ((((((....)))..))), in data set [1], the Tm was determined as 29.1 °C. Besides, the folding enthalpy in data set [2] was -9.08 kcal/mol.
The matching figures for GGTCCGCCGAAAGGCACC (((..(((....)))))): 28.3 °C and -8.71 kcal/mol.
Taken in the same sequence, the figures for GACACCGAAAGGTCGTC ((((((....))).))) were 50.2 °C and -21.7 kcal/mol.
Taken in the same sequence, the figures for GCGTTAATACGC ((((....)))) were 51.1 °C and -21.1 kcal/mol.
Consider GCATGGCGAAAGCTAAGC ((.(.((....)).).)), for which the Tm in data set [1] is 38.4 °C. Further, the folding enthalpy in data set [2] is -12.6 kcal/mol.
Taken in the same sequence, the figures for GATCGTCCTGACGATC ((((((....)))))) were 59.4 °C and -46.3 kcal/mol.
Consider GTCGAGCGAAAGCTTGAC (((.(((....))).))), for which the Tm in data set [1] was found to be 63.9 °C. Further, in data set [2], the folding enthalpy is -35.4 kcal/mol.
As to GCGGAGCCCGC ((((...)))), the Tm in data set [1] came to 49.4 °C. For the same sequence, in data set [2], the folding enthalpy was -11.3 kcal/mol.
On to CGGACGGAAACGTTACCG ((((((....)))..))), for which the Tm in data set [1] was 36.3 °C. Besides, in data set [2], the folding enthalpy was -20.6 kcal/mol.
For GTCAGCGAAAGCTATGAC ((((((....)))..))), the Tm in data set [1] stood at 44.2 °C. Also, in data set [2], the folding enthalpy was -20.6 kcal/mol.
For GCTTCCACGAAAGTGAGC (((..(((....)))))), in data set [1], the Tm amounted to 33.7 °C. In addition, the folding enthalpy in data set [2] is -12.3 kcal/mol.
Taken in the same sequence, the figures for GAATAGGCGAAAGCCTTC (((..(((....)))))) were 29.1 °C and -8.6 kcal/mol.
With GATCATACTCATGATC ((((((....)))))), the Tm in data set [1] worked out at 46.7 °C. Further, the folding enthalpy in data set [2] was -34 kcal/mol.
The matching figures for GATCACCCGGGTGATC ((((((....)))))): 59 °C and -51.9 kcal/mol.
Taken in the same sequence, the figures for GCTACCGAAAGGTCGAGC ((((((....)))..))) were 37 °C and -16.3 kcal/mol.
Taken in the same sequence, the figures for GATCGTGCTACGATC ((((((...)))))) were 57.3 °C and -41 kcal/mol.
With GATCAATCGTTGATC ((((((...)))))), the Tm in data set [1] was 40.4 °C. The folding enthalpy in data set [2] was -26.8 kcal/mol.
As to GATCGACTTATCGATC ((((((....)))))), the Tm in data set [1] came out at 51 °C. Further, the folding enthalpy in data set [2] was -44.6 kcal/mol.
Regarding GATCTTAACAAGATC ((((((...)))))), in data set [1], the Tm was 45.6 °C. In data set [2], the folding enthalpy was -31.9 kcal/mol.
In the case of GCACAGCGAAAGCTATGC (((.(((....))).))), the Tm in data set [1] came to 49.5 °C. Also, the folding enthalpy in data set [2] was -40.8 kcal/mol.
Taken in the same sequence, the figures for GTGCTGACGAAAGTCCAC (((..(((....)))))) were 40.8 °C and -11.9 kcal/mol.
The matching figures for GCGAGATTCGC ((((...)))): 47.7 °C and -17.1 kcal/mol.
GGTGCCGAAAGGCCCACC ((((((....)))..))): the Tm in data set [1] worked out at 50.6 °C. Further, the folding enthalpy in data set [2] was -11.4 kcal/mol.
On to GCTCATGGAAACACGAGC ((((.((....)).)))), for which the Tm in data set [1] was found to be 42.6 °C. The folding enthalpy in data set [2] was -38.1 kcal/mol.
For the sequence GCGGCGGTCCGC ((((....)))), the Tm in data set [1] was determined as 58.7 °C. Besides, the folding enthalpy in data set [2] is -17.6 kcal/mol.
The matching figures for GTGCTCGAAAGAGCCAC ((((((....))).))): 49 °C and -11.2 kcal/mol.
Taken in the same sequence, the figures for GACCGGCGAAAGCCGTC (((.(((....)))))) were 49.1 °C and -8.28 kcal/mol.
Taken in the same sequence, the figures for GATGGCGGAAACGCCGTC ((.((((....)))).)) were 58.3 °C and -21.4 kcal/mol.
